Reference: ChEMBL document CHEMBL3091343, “Nicotinamide phosphoribosyltransferase inhibitors, design, preparation, and structure-activity relationship” (J Med Chem, 2013)

Key:
MCF7 = experiment: Cytotoxicity against human MCF-7 cells assessed as growth inhibition after 72 hrs by WST-1 assay; type: functional, cell-based; details: MCF7, 72 h
A2780 = experiment: Cytotoxicity against human A2780 cells assessed as growth inhibition after 72 hrs by WST-1 assay; type: functional, cell-based; details: A2780, 72 h
[1] = molecular target: Nicotinamide phosphoribosyltransferase (Homo sapiens, UniProt P43490); experiment: Inhibition of NAMPT in human HepG2 cells using [14C]-nicotinamide/PRPP as substrate assessed as formation of [14C]-nicotinamide mononucleotide after 1 hr by liquid scintillation counting analysis; type: cell-based
HCT-116 [2] = experiment: Cytotoxicity against APO866-resistant human HCT116 cells assessed as growth inhibition after 72 hrs by WST-1 assay; type: functional, cell-based; details: HCT-116, 72 h
[3] = Toxicity in ip dosed NMRI mouse assessed as body weight loss administered as bid for 5 days; type: organism-based; details: in vivo
[4] = Tmax in NMRI mouse at 50 mg/kg, iv; type: ADME, organism-based; design: dose 50 mg/kg, route intravenous; details: in vivo
How it was run: (§1)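 Mouse PK after a single i.v. dose. Plasma proteins were precipitated with acetonitrile containing internal standard (3:1 v/v). Samples were analysed by UPLC-MS/MS on a C18 column at 40°C with an acetonitrile–0.05% formic acid gradient, using positive electrospray MRM. Parameters were derived by non-compartmental analysis.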

[5] = Toxicity in ip dosed NMRI mouse assessed as blood cell count administered as bid for 5 days; type: organism-based; details: in vivo
HCT-116 [6] = experiment: Cytotoxicity against human HCT116 cells assessed as growth inhibition after 72 hrs by WST-1 assay; type: functional, cell-based; details: HCT-116, 72 h
[7] = Half life in NMRI mouse at 50 mg/kg, iv; type: ADME, organism-based; design: dose 50 mg/kg, route intravenous; details: in vivo; how it was run: as §1
[8] = Clearance in NMRI mouse at 50 mg/kg, iv; type: ADME, organism-based; design: dose 50 mg/kg, route intravenous; details: in vivo; how it was run: as §1
HCT-116 [9] = experiment: Resistance factor, ratio of IC50 for APO866-resistant human HCT116 cells to IC50 for human HCT116 cells; type: functional
[10] = Apparent volume of distribution in NMRI mouse at 50 mg/kg, iv; type: ADME, organism-based; design: dose 50 mg/kg, route intravenous; details: in vivo, read-out: Vz; how it was run: as §1
[11] = Cmax in NMRI mouse at 50 mg/kg, iv; type: ADME, organism-based; design: dose 50 mg/kg, route intravenous; details: in vivo; how it was run: as §1
[12] = AUC in NMRI mouse at 50 mg/kg, iv; type: ADME, organism-based; design: dose 50 mg/kg, route intravenous; details: plasma; how it was run: as §1

Sequence of Nicotinamide phosphoribosyltransferase (P43490 whole entry): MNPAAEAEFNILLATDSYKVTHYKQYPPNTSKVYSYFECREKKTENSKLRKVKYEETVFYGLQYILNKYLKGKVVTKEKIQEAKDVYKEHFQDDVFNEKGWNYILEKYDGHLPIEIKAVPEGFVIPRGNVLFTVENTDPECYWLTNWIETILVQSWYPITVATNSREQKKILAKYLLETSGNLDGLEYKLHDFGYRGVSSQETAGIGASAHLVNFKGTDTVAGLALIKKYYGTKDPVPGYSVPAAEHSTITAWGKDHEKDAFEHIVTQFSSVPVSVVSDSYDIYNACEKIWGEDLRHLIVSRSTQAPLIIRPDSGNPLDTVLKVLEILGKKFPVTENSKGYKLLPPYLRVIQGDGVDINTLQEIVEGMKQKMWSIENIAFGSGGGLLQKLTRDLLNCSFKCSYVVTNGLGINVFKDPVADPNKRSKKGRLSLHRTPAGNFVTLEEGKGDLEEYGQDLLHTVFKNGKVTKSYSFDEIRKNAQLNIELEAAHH

| Compound | IC50 (MCF7) | IC50 (A2780) | other results |
| --- | --- | --- | --- |
| O=C1C(=O)C(Nc2ccncc2)C1NCCCCCS(=O)(=O)N(OCCN1CCOCC1)C1CCCCC1 (stereo unspecified) | 35.8 nM | 0.57 nM | IC50 [1]: 49.6 nM |
| O=C1C(=O)C(Nc2ccncc2)C1NCCCCCCS(=O)(=O)N(OCCN1CCOCC1)C1CCCCC1 (stereo unspecified) | 9 nM | 0.49 nM | IC50 (HCT-116 [2]): > 5000 nM; MTD at 120 h [3]: < 10 mg/kg; Tmax [4]: 4.98 min; MTD at 120 h [5]: < 10 mg/kg; IC50 (HCT-116 [6]): 39 nM; half-life [7]: 12.6 min; clearance [8]: 66.6 mL/min/kg; Ratio IC50 (HCT-116 [9]): 128; Vd [10]: 1.2 L/kg; Cmax [11]: 33500 ng/mL; AUC [12]: 12500 ng·h/mL |
| O=C(NCCCCCCS(=O)(=O)N(OCCN1CCOCC1)C1CCC1)NCc1cccnc1 | 11 nM | 2.2 nM |  |
| O=C(NCCCCCCCS(=O)(=O)N(OCCN1CCOCC1)C1CCCCC1)Nc1ccncc1 | 7.4 nM | 1.8 nM |  |
| N#C/N=C(\NCCCCCCCS(=O)(=O)N(OCCN1CCOCC1)C1CCCCC1)Nc1ccncc1 | 0.29 nM | 0.089 nM |  |
| N#CNC(=Nc1ccncc1)NCCCCCCC(=O)NOC1CCCCC1 | 940 nM | 35 nM | IC50 [1]: 1.1 nM |
| N#C/N=C(\NCCCCCCS(=O)(=O)N(OCCN1CCOCC1)C1CCCC1)Nc1ccncc1 |  | 0.0041 nM |  |
| O=C1C(=O)C(Nc2ccncc2)C1NCCCCCCC(=O)N(Cc1ccccc1)OCCN1CCOCC1 (stereo unspecified) | 12.3 nM | 0.29 nM |  |
| N#C/N=C(\NCCCCCCC(=O)N(Cc1ccccc1)OC1CCCCC1)Nc1ccncc1 | 1 nM | 0.055 nM | IC50 [1]: 38.5 nM |
| O=C(NCCCCCS(=O)(=O)N(OCCN1CCOCC1)C1CCC1)NCc1cccnc1 | 49 nM | 13 nM |  |
| O=C1C(=O)C(Nc2ccncc2)C1NCCCCCC(=O)N(Cc1ccccc1)OCCN1CCOCC1 (stereo unspecified) | 23 nM | 0.68 nM |  |
| O=C(NCCCCCCC(=O)N(OCCN1CCOCC1)C1CCCCC1)NCc1cccnc1 | 0.37 nM | 0.27 nM |  |
| O=C1C(=O)C(Nc2ccncc2)C1NCCCCCCS(=O)(=O)N(OCCN1CCOCC1)C1CCC1 (stereo unspecified) | 29.1 nM | 0.2 nM |  |
| C[C@H](CCCCCN/C(=N\C#N)Nc1ccncc1)C(=O)NOC1CCCCC1 | 38.3 nM | 3.9 nM |  |
| N#C/N=C(\NCCCCCCC(=O)N(OCCN1CCOCC1)C1CCCCC1)Nc1ccccc1 | 1020 nM | 98 nM |  |
| N#C/N=C(\NCCCCCS(=O)(=O)N(OCCN1CCOCC1)C1CCCC1)Nc1ccncc1 | 0.041 nM | 0.022 nM |  |
| N#CNC(=Nc1ccncc1)NCCCCCCS(=O)(=O)NOCC1CCCCC1 | 3.4 nM | 0.16 nM | IC50 [1]: 2.4 nM |
| O=C1C(=O)C(Nc2ccncc2)C1NCCCCCCS(=O)(=O)N(OCCN1CCOCC1)C1CCCC1 (stereo unspecified) | 13.7 nM | 0.59 nM |  |
| O=S(=O)(CCCCCCNC(=S)Nc1ccncc1)N(OCCN1CCOCC1)C1CCCC1 | 0.31 nM | 0.16 nM |  |
| O=C(CCCCCCNC(=S)NCc1cccnc1)N(OCCN1CCOCC1)C1CCCCC1 | 5.5 nM | 0.91 nM | IC50 [1]: 8.2 nM |
| N#C/N=C(\NCCCCCC(=O)N(Cc1ccccc1)OCCN1CCOCC1)Nc1ccncc1 | 0.021 nM | 0.081 nM |  |
| N#C/N=C(\NCCCCCCS(=O)(=O)N(CCN1CCOCC1)OCc1ccccc1)Nc1ccncc1 | 0.63 nM | 0.053 nM |  |
| N#C/N=C(\NCCCCCCCC(=O)N(Cc1ccccc1)OCCN1CCOCC1)Nc1ccncc1 |  | 0.01 nM | IC50 [1]: 4.4 nM |
